Results reported in ChEMBL document CHEMBL5058577, “EUbOPEN Chemogenomics Library 2 (Multiplex)” (2022).

System: HEK-293T
Assay: Multiplex assay against HEK293T
Format: toxicity, cell-based
Conditions: human
Method in brief: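 Tubulin, mitochondrial-mass and membrane-permeability phenotypes are per cents of healthy-nucleus cells. Cells were gated by CellPathfinder machine learning into Hoechst high-intensity objects or normal cells, normal cells into healthy, pyknosed or fragmented nuclei, and pyknosed cells into mitotic or apoptotic. Before that, live cells stained at seeding with Hoechst33342, BioTracker Green Microtubule Cytoskeleton Dye, MitoTracker Red and Annexin V Alexa Fluor 680 were imaged on a CQ1 microscope at 37°C and 5% CO2 after compound addition.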

[1] = 12 h, 1 µM, compound concentration 1 uM, replicate 1
[2] = 12 h, 1 µM, compound concentration 1 uM, replicate 2
[3] = 12 h, 10 µM, compound concentration 10 uM, replicate 1
[4] = 12 h, 10 µM, compound concentration 10 uM, replicate 2
[5] = 24 h, 1 µM, compound concentration 1 uM, replicate 1
[6] = 24 h, 1 µM, compound concentration 1 uM, replicate 2
[7] = 24 h, 10 µM, compound concentration 10 uM, replicate 1
[8] = 24 h, 10 µM, compound concentration 10 uM, replicate 2
[9] = 48 h, 1 µM, compound concentration 1 uM, replicate 1
[10] = 48 h, 1 µM, compound concentration 1 uM, replicate 2
[11] = 48 h, 10 µM, compound concentration 10 uM, replicate 1
[12] = 48 h, 10 µM, compound concentration 10 uM, replicate 2

CCCn1c(=O)c2[nH]c(C3CCCC3)nc2n(CCC)c1=O [1,3-DIPROPYL-8-CYCLOPENTYLXANTHINE [DPCPX]]
Population Apoptotic (%) [1]: 35% | Population Fragmented Nuclei (%) [1]: 7% | Population Healthy Nuclei (%) [1]: 79% | Population Hoechst High Intensity Objects (%) [1]: 6% | Population Membrane Permeable-Phenotype (%) [1]: 0% | Population Mitochondria Different-Phenotype (%) [1]: 44% | Population Mitotic Cells (%) [1]: 64% | Population Normal (%) [1]: 93% | Population Pyknosed Nuclei (%) [1]: 12% | Population Tubulin-Different-Phenotype (%) [1]: 32% | Total Cell Count [1]: 443 | Population Apoptotic (%) [2]: 54% | Population Fragmented Nuclei (%) [2]: 3% | Population Healthy Nuclei (%) [2]: 81% | Population Hoechst High Intensity Objects (%) [2]: 3% | Population Mitochondria Different-Phenotype (%) [2]: 52% | Population Mitotic Cells (%) [2]: 45% | Population Normal (%) [2]: 96% | Population Pyknosed Nuclei (%) [2]: 14% | Population Tubulin-Different-Phenotype (%) [2]: 15% | Total Cell Count [2]: 361 | Population Apoptotic (%) [3]: 60% | Population Fragmented Nuclei (%) [3]: 12% | Population Healthy Nuclei (%) [3]: 68% | Population Hoechst High Intensity Objects (%) [3]: 5% | Population Membrane Permeable-Phenotype (%) [3]: 0% | Population Mitochondria Different-Phenotype (%) [3]: 58% | Population Mitotic Cells (%) [3]: 39% | Population Normal (%) [3]: 94% | Population Pyknosed Nuclei (%) [3]: 19% | Population Tubulin-Different-Phenotype (%) [3]: 51% | Total Cell Count [3]: 295 | Population Apoptotic (%) [4]: 54% | Population Fragmented Nuclei (%) [4]: 7% | Population Healthy Nuclei (%) [4]: 75% | Population Hoechst High Intensity Objects (%) [4]: 18% | Population Mitochondria Different-Phenotype (%) [4]: 68% | Population Mitotic Cells (%) [4]: 45% | Population Normal (%) [4]: 81% | Population Pyknosed Nuclei (%) [4]: 16% | Population Tubulin-Different-Phenotype (%) [4]: 45% | Total Cell Count [4]: 337 | Population Apoptotic (%) [5]: 26% | Population Fragmented Nuclei (%) [5]: 8% | Population Healthy Nuclei (%) [5]: 78% | Population Hoechst High Intensity Objects (%) [5]: 4% | Population Membrane Permeable-Phenotype (%) [5]: 1% | Population Mitochondria Different-Phenotype (%) [5]: 25% | Population Mitotic Cells (%) [5]: 73% | Population Normal (%) [5]: 95% | Population Pyknosed Nuclei (%) [5]: 13% | Population Tubulin-Different-Phenotype (%) [5]: 20% | Total Cell Count [5]: 610 | Population Apoptotic (%) [6]: 28% | Population Fragmented Nuclei (%) [6]: 7% | Population Healthy Nuclei (%) [6]: 82% | Population Hoechst High Intensity Objects (%) [6]: 3% | Population Membrane Permeable-Phenotype (%) [6]: 0% | Population Mitochondria Different-Phenotype (%) [6]: 45% | Population Mitotic Cells (%) [6]: 71% | Population Normal (%) [6]: 96% | Population Pyknosed Nuclei (%) [6]: 10% | Population Tubulin-Different-Phenotype (%) [6]: 19% | Total Cell Count [6]: 403 | Population Apoptotic (%) [7]: 50% | Population Fragmented Nuclei (%) [7]: 8% | Population Healthy Nuclei (%) [7]: 76% | Population Hoechst High Intensity Objects (%) [7]: 4% | Population Membrane Permeable-Phenotype (%) [7]: 0% | Population Mitochondria Different-Phenotype (%) [7]: 43% | Population Mitotic Cells (%) [7]: 50% | Population Normal (%) [7]: 95% | Population Pyknosed Nuclei (%) [7]: 14% | Population Tubulin-Different-Phenotype (%) [7]: 40% | Total Cell Count [7]: 379 | Population Apoptotic (%) [8]: 41% | Population Fragmented Nuclei (%) [8]: 7% | Population Healthy Nuclei (%) [8]: 79% | Population Hoechst High Intensity Objects (%) [8]: 15% | Population Mitochondria Different-Phenotype (%) [8]: 55% | Population Mitotic Cells (%) [8]: 58% | Population Normal (%) [8]: 84% | Population Pyknosed Nuclei (%) [8]: 13% | Population Tubulin-Different-Phenotype (%) [8]: 31% | Total Cell Count [8]: 411 | Population Apoptotic (%) [9]: 33% | Population Fragmented Nuclei (%) [9]: 11% | Population Healthy Nuclei (%) [9]: 81% | Population Hoechst High Intensity Objects (%) [9]: 1% | Population Membrane Permeable-Phenotype (%) [9]: 1% | Population Mitochondria Different-Phenotype (%) [9]: 17% | Population Mitotic Cells (%) [9]: 66% | Population Normal (%) [9]: 98% | Population Pyknosed Nuclei (%) [9]: 7% | Population Tubulin-Different-Phenotype (%) [9]: 17% | Total Cell Count [9]: 957 | Population Apoptotic (%) [10]: 39% | Population Fragmented Nuclei (%) [10]: 14% | Population Healthy Nuclei (%) [10]: 80% | Population Hoechst High Intensity Objects (%) [10]: 3% | Population Membrane Permeable-Phenotype (%) [10]: 0% | Population Mitochondria Different-Phenotype (%) [10]: 22% | Population Mitotic Cells (%) [10]: 60% | Population Normal (%) [10]: 96% | Population Pyknosed Nuclei (%) [10]: 5% | Population Tubulin-Different-Phenotype (%) [10]: 13% | Total Cell Count [10]: 593 | Population Apoptotic (%) [11]: 29% | Population Fragmented Nuclei (%) [11]: 14% | Population Healthy Nuclei (%) [11]: 76% | Population Hoechst High Intensity Objects (%) [11]: 3% | Population Membrane Permeable-Phenotype (%) [11]: 1% | Population Mitochondria Different-Phenotype (%) [11]: 37% | Population Mitotic Cells (%) [11]: 70% | Population Normal (%) [11]: 96% | Population Pyknosed Nuclei (%) [11]: 8% | Population Tubulin-Different-Phenotype (%) [11]: 30% | Total Cell Count [11]: 511 | Population Apoptotic (%) [12]: 45% | Population Healthy Nuclei (%) [12]: 75% | Population Hoechst High Intensity Objects (%) [12]: 7% | Population Membrane Permeable-Phenotype (%) [12]: 0% | Population Mitochondria Different-Phenotype (%) [12]: 36% | Population Mitotic Cells (%) [12]: 54% | Population Normal (%) [12]: 92% | Population Pyknosed Nuclei (%) [12]: 10% | Population Tubulin-Different-Phenotype (%) [12]: 23% | Total Cell Count [12]: 516

COc1cc(NC(=O)CCN2CCC(OC(=O)Nc3ccccc3-c3ccccc3)CC2)c(Cl)cc1CNC[C@H](O)c1ccc(O)c2[nH]c(=O)ccc12 [BATEFENTEROL]
Population Apoptotic (%) [1]: 42% | Population Fragmented Nuclei (%) [1]: 4% | Population Healthy Nuclei (%) [1]: 81% | Population Hoechst High Intensity Objects (%) [1]: 7% | Population Membrane Permeable-Phenotype (%) [1]: 0% | Population Mitochondria Different-Phenotype (%) [1]: 65% | Population Mitotic Cells (%) [1]: 57% | Population Normal (%) [1]: 92% | Population Pyknosed Nuclei (%) [1]: 14% | Population Tubulin-Different-Phenotype (%) [1]: 44% | Total Cell Count [1]: 420 | Population Apoptotic (%) [2]: 47% | Population Fragmented Nuclei (%) [2]: 3% | Population Healthy Nuclei (%) [2]: 78% | Population Hoechst High Intensity Objects (%) [2]: 8% | Population Mitochondria Different-Phenotype (%) [2]: 84% | Population Mitotic Cells (%) [2]: 52% | Population Normal (%) [2]: 91% | Population Pyknosed Nuclei (%) [2]: 17% | Population Tubulin-Different-Phenotype (%) [2]: 41% | Total Cell Count [2]: 285 | Population Apoptotic (%) [3]: 100% | Population Fragmented Nuclei (%) [3]: 90% | Population Healthy Nuclei (%) [3]: 0% | Population Hoechst High Intensity Objects (%) [3]: 31% | Population Membrane Permeable-Phenotype (%) [3]: 0% | Population Mitochondria Different-Phenotype (%) [3]: 0% | Population Mitotic Cells (%) [3]: 0% | Population Normal (%) [3]: 68% | Population Pyknosed Nuclei (%) [3]: 9% | Population Tubulin-Different-Phenotype (%) [3]: 0% | Total Cell Count [3]: 16 | Population Apoptotic (%) [4]: 52% | Population Fragmented Nuclei (%) [4]: 5% | Population Healthy Nuclei (%) [4]: 72% | Population Hoechst High Intensity Objects (%) [4]: 11% | Population Membrane Permeable-Phenotype (%) [4]: 1% | Population Mitochondria Different-Phenotype (%) [4]: 87% | Population Mitotic Cells (%) [4]: 47% | Population Normal (%) [4]: 88% | Population Pyknosed Nuclei (%) [4]: 22% | Population Tubulin-Different-Phenotype (%) [4]: 67% | Total Cell Count [4]: 303 | Population Apoptotic (%) [5]: 44% | Population Fragmented Nuclei (%) [5]: 9% | Population Healthy Nuclei (%) [5]: 77% | Population Hoechst High Intensity Objects (%) [5]: 5% | Population Membrane Permeable-Phenotype (%) [5]: 0% | Population Mitochondria Different-Phenotype (%) [5]: 59% | Population Mitotic Cells (%) [5]: 55% | Population Normal (%) [5]: 94% | Population Pyknosed Nuclei (%) [5]: 12% | Population Tubulin-Different-Phenotype (%) [5]: 35% | Total Cell Count [5]: 527 | Population Apoptotic (%) [6]: 41% | Population Fragmented Nuclei (%) [6]: 7% | Population Healthy Nuclei (%) [6]: 82% | Population Hoechst High Intensity Objects (%) [6]: 8% | Population Mitochondria Different-Phenotype (%) [6]: 65% | Population Mitotic Cells (%) [6]: 58% | Population Normal (%) [6]: 91% | Population Pyknosed Nuclei (%) [6]: 9% | Population Tubulin-Different-Phenotype (%) [6]: 27% | Total Cell Count [6]: 403 | Population Apoptotic (%) [7]: 0% | Population Fragmented Nuclei (%) [7]: 87% | Population Healthy Nuclei (%) [7]: 12% | Population Hoechst High Intensity Objects (%) [7]: 33% | Population Membrane Permeable-Phenotype (%) [7]: 0% | Population Mitochondria Different-Phenotype (%) [7]: 100% | Population Mitotic Cells (%) [7]: 0% | Population Normal (%) [7]: 66% | Population Pyknosed Nuclei (%) [7]: 0% | Population Tubulin-Different-Phenotype (%) [7]: 100% | Total Cell Count [7]: 12 | Population Apoptotic (%) [8]: 56% | Population Fragmented Nuclei (%) [8]: 6% | Population Healthy Nuclei (%) [8]: 73% | Population Hoechst High Intensity Objects (%) [8]: 7% | Population Mitochondria Different-Phenotype (%) [8]: 89% | Population Mitotic Cells (%) [8]: 43% | Population Normal (%) [8]: 93% | Population Pyknosed Nuclei (%) [8]: 19% | Population Tubulin-Different-Phenotype (%) [8]: 78% | Total Cell Count [8]: 357 | Population Apoptotic (%) [9]: 35% | Population Fragmented Nuclei (%) [9]: 15% | Population Healthy Nuclei (%) [9]: 75% | Population Hoechst High Intensity Objects (%) [9]: 3% | Population Membrane Permeable-Phenotype (%) [9]: 0% | Population Mitochondria Different-Phenotype (%) [9]: 36% | Population Mitotic Cells (%) [9]: 65% | Population Normal (%) [9]: 96% | Population Pyknosed Nuclei (%) [9]: 8% | Population Tubulin-Different-Phenotype (%) [9]: 17% | Total Cell Count [9]: 744 | Population Apoptotic (%) [10]: 51% | Population Fragmented Nuclei (%) [10]: 13% | Population Healthy Nuclei (%) [10]: 79% | Population Mitochondria Different-Phenotype (%) [10]: 42% | Population Mitotic Cells (%) [10]: 48% | Population Pyknosed Nuclei (%) [10]: 6% | Total Cell Count [10]: 547 | Population Apoptotic (%) [11]: 100% | Population Fragmented Nuclei (%) [11]: 58% | Population Healthy Nuclei (%) [11]: 25% | Population Hoechst High Intensity Objects (%) [11]: 7% | Population Membrane Permeable-Phenotype (%) [11]: 0% | Population Mitochondria Different-Phenotype (%) [11]: 66% | Population Mitotic Cells (%) [11]: 0% | Population Normal (%) [11]: 92% | Population Pyknosed Nuclei (%) [11]: 16% | Population Tubulin-Different-Phenotype (%) [11]: 66% | Total Cell Count [11]: 13 | Population Apoptotic (%) [12]: 57% | Population Fragmented Nuclei (%) [12]: 11% | Population Healthy Nuclei (%) [12]: 76% | Population Mitochondria Different-Phenotype (%) [12]: 76% | Population Mitotic Cells (%) [12]: 42% | Population Pyknosed Nuclei (%) [12]: 11% | Population Tubulin-Different-Phenotype (%) [12]: 74% | Total Cell Count [12]: 427
